Only some compounds are listed: those with a hit (about 2.5% of all), similar ones and a draw of the others.
IMP-1 inh – IMP-1 metallo-beta-lactamase inhibitors, primary screen, biochemical, epi-absorbance readout, Pseudomonas aeruginosa enzyme | metallo-beta-lactamase IMP-1 (Pseudomonas aeruginosa) | purified IMP-1, nitrocefin hydrolysis, epi-absorbance fluorescence | inhibition, % at 5.6 µM | hit rate 0.45% among 290,000 | AID 1556, 2009;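 active = inhibition above the mean plus 3 SD of all compounds in the same screening run, cut at about 4.5% in these data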;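 also: 0% = IMP-1 with DMSO and 100% = DMSO wells lacking enzyme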
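System: Purified recombinant IMP-1 metallo-beta-lactamase enzyme | Measured by: Fluorescence quenching readout, ex 480/em 530 nm | Replication: Singlicate | Incubation: 15 min preincubation plus 25 min reaction at 25 °C | Evaluation: Percent inhibition from optical density relative to buffer-blank wells | Benchmarks: DMSO with and without IMP-1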
dFosB act-1 – activators of delta FosB homodimer, primary screen, biochemical, fluorescence polarization, TAMRA-CDK5 oligo, single point. Protein FosB (Mus musculus), P13346. purified delta FosB; percent of positive-control signal above neutral wells. activation, % at 25 µM. hit rate 0.99% among 340,000. AID 493131, 2011;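 active = mean activation above about 17%, with every replicate also reaching it, limit read from the data, passing the limit was not always enough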
VIM-2 inhibitor – VIM-2 metallo-beta-lactamase inhibitors, primary screen, biochemical, epi-absorbance readout, Pseudomonas aeruginosa enzyme. purified VIM-2, nitrocefin hydrolysis, epi-absorbance fluorescence. inhibition, % at 5.6 µM. hit rate 0.89% among 290,000. AID 1527, 2009;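 active = inhibition above the mean of all tested compounds plus 3 SD, cutoff set per screening run, cut at about 7.5% in these data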;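 also: red hydrolysis product quenches plate fluorescence so inhibitors raise well fluorescence; 0% = enzyme with DMSO and 100% = DMSO without enzyme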
m5-HT2A agonist – mouse Htr2a agonists via beta-arrestin recruitment, primary screen, cell-based, luminescence | 5-hydroxytryptamine receptor 2A (Mus musculus), P35363 | CHO-K1 mHTR2A beta-arrestin complementation; percent of 30 µM serotonin response | activation, % at 7.6 µM | hit rate 0.66% among 360,000;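 active = activation above a run cutoff, the mean activation of all tested compounds plus 3 SD, cut at about 14% in these data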;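 also: 0% = plate median of compound wells and 100% = 30 µM serotonin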
Target sequence (P35363 whole entry, looked up): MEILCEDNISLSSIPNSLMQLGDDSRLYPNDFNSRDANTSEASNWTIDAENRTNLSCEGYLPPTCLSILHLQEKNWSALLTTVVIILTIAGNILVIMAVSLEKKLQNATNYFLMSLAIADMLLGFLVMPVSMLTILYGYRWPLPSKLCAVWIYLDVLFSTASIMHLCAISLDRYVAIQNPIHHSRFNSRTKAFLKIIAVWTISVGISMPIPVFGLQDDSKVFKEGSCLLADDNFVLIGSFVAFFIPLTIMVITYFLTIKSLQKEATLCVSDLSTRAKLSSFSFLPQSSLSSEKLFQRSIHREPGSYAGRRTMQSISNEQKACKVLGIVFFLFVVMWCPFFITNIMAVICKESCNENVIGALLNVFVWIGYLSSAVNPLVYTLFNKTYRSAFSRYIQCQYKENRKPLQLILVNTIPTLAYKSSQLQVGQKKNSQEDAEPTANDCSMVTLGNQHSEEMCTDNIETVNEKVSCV
dFosB act-2 – activators of mouse delta FosB DNA binding, confirmation, biochemical, fluorescence polarization, TAMRA-CDK5 oligo, cherry-picked samples; shares compounds with dFosB act-1; purified delta FosB; normalised: neutral wells 0, positive control 100; activation, % at 24.9 µM; 2,400 tested, under 10 active; AID 588690, 2011;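 active = highest replicate activation at or above 34% and every replicate reaching that threshold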;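 also: higher polarization means more probe DNA bound by delta FosB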
Starred values were filed as active, the others as inactive; nt = no result given.

SMILES	IMP-1 inh	dFosB act-1	VIM-2 inhibitor	m5-HT2A agonist	dFosB act-2
COc1ccccc1/C=C/C(=O)NC(=S)Nc1ccc(S(=O)(=O)N(C)c2ccccc2)cc1	-1	24*	-7	-3	1
O=C(Nc1ccccc1)Nc1cccc(C(F)(F)F)c1	-5	-5	-3	-6	nt
Fc1cccc(Cc2c(-c3ccccc3)nc3c4ccccc4ccn23)c1	nt	nt	nt	-8	nt
CCCCc1n[nH]c(=S)n1Cc1ccccc1	-3	1	7	14	nt
O=C(O)CNC(=O)c1ccc(NC(=O)/C(=C/c2ccccc2)NC(=O)c2ccccc2)cc1	-4	0	0	-2	nt
CC(C)C[C@H]1CNC(=S)N1CC1CCCN1C[C@H](CC(C)C)N1C[C@H](Cc2ccc(O)cc2)N(CC2CCCCCC2)C1=S (stereo partly drawn)	nt	23*	nt	3	4
CN(CC(=O)Nc1ccc(F)c(F)c1F)C(=O)C1CCN(C(=O)Nc2ccccc2)CC1	nt	3	nt	6	nt
CCc1nnc(NS(=O)(=O)c2ccc(NC(=O)c3ccc([N+](=O)[O-])s3)cc2)s1	nt	nt	nt	0	nt
COc1ccc2nc(NC(=O)C3CCCN(S(=O)(=O)c4cccc5nsnc45)C3)sc2c1 (stereo not drawn)	-3	25*	-4	-6	-1
CCOC(=O)c1ccc(N=Nc2c(C)c(C#N)c(O)[nH]c2=O)cc1	-2	-1	-2	4	nt
Nc1nonc1-c1nc2ccccc2n1CC(=O)N/N=C\c1ccc(-c2ccc(Cl)cc2)o1	-1	35*	1	4	-7
CCc1ccc(NC(=O)c2c(C(=O)Nc3ccccc3)sc3nc(C)cc(=O)n23)cc1	-3	35*	-1	-3	-1
CC(N)C(=O)NC(C(=O)NC(C)C(=O)Nc1cccc2ccccc12)C(C)C (stereo not drawn)	nt	nt	nt	4	nt
C/C(=N\NC(=O)c1ccc2c(c1)OCO2)c1ccc(O)cc1	-3	7	-2	-3	nt
COC(=O)CNc1nc(Cl)nc(Nc2ccc(Cl)cc2)n1	-2	48*	-4	2	7
CCOC(=O)N1CCC(N(CCN(C)C)C(=S)Nc2cc(Cl)ccc2C)CC1	-2	-7	-2	1	nt
C/C(=N\NC(=O)c1nnn(-c2nonc2N)c1C(C)C)c1ccc2ccccc2c1	-2	41*	-2	-2	-1
COc1ccc(C(=O)NCc2nnc(SCC(=O)N3CCCC3)o2)cc1	-3	1	-3	0	nt
Cc1ccc(S(=O)(=O)N2C[C@H]3[C@H]4C(=O)N(C)C(=O)[C@H]4CC(=O)[C@H]3[C@@H]2c2ccccc2Cl)cc1	nt	nt	nt	-1	nt
O=C(COc1ccc2c(c1)OCO2)Nc1ccc(Cl)cn1	-4	8	-4	-6	nt
O=C(CCCCn1c(=S)[nH]c2ccsc2c1=O)NCc1ccc2c(c1)OCO2	-3	125*	-1	-1	1
COc1cccc(-c2c(C(=O)N/N=C/c3ccsc3)nnn2-c2nonc2N)c1	1	20*	0	-1	2
NS(=O)(=O)c1ccc(CCNC(=O)CCCCCn2c(=S)[nH]c3ccc(Br)cc3c2=O)cc1	-2	49*	-2	-5	10
Cc1nc(N(C)C)c2sc(=S)n(-c3ccccc3)c2n1	-1	9	-2	-1	nt
O=C(Cn1ncn2c(cc3ccccc32)c1=O)NCCCc1ccccc1	-2	48*	0	2	1
SMILES	IMP-1 inh	dFosB act-1	VIM-2 inhibitor	m5-HT2A agonist	dFosB act-2
Cc1cc2ncn(CC3CC3(Cl)Cl)c2cc1C (stereo not drawn)	-2	-2	-1	1	nt
Cc1ccc(CO/N=C/C2=C(Cl)c3ccccc3CC2)cc1	-3	-2	-2	3	nt
O=C(CCCN1C(=O)/C(=C/c2ccccc2)SC1=S)NCCCn1ccnc1	-1	-3	0	0	nt
O=C(CCNC(=O)c1ccccc1)OCC(=O)c1ccccc1	-3	0	-2	-6	nt
Cc1nc2c(=O)[nH]c(=S)[nH]c2[nH]c1=O	nt	-11	nt	-3	nt
COc1ccc2c(c1)CCc1c(C(=O)Nc3ccn(Cc4ccc(C)cc4)n3)noc1-2	-1	28*	-3	-2	-4
